Measured values: the EternaBench riboswitch data

Test system: MS2 coat protein
Assay: apparent Kd, MS2 coat protein; higher = weaker binding; RNA-MaP array; FMN 200 µM where present
Outline: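 Each design was made on Illumina sequencing-chip clusters by stalled E. coli RNA polymerase and titrated with SNAP-549-labelled MS2 coat protein from 0.7 or 1.5 nM, doubling to 3 µM, in the absence and then the presence of constant ligand. The buffer was 100 mM Tris-HCl pH 7.5, 80 mM KCl, 4 mM MgCl2, BSA, DTT, yeast tRNA and Tween-20. The apparent Kd is the median of filtered per-cluster fits of binding curves, with green signal normalised to red-channel RNA signal and control-cluster median Fmax.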

[1] = designed as: ON switch for flavin mononucleotide, no ligand
[2] = ligand present: flavin mononucleotide, designed as: ON switch for flavin mononucleotide
[3] = designed as: OFF switch for flavin mononucleotide, no ligand
[4] = ligand present: flavin mononucleotide, designed as: OFF switch for flavin mononucleotide

| Sequence | apparent Kd [1] | apparent Kd [2] | apparent Kd [3] | apparent Kd [4] |
| --- | --- | --- | --- | --- |
| UGAGCGACCACAGGAUAUACUUGAGAAGACCGAGUAGAAGGGUGGAAGAGCGUGCAGUGACAUGAGGAUCACCCAUGUGGUUGU | 107 nM | 98.4 nM | – | – |
| ACAAGACAUGAGGAUCACCCAUGUGAGGAUAUGCUCGGAUGACAUGACGUUAGCUAACGCAGAAGGCACAAUAA | – | – | 55.8 nM | 56 nM |
| ACGCCAAUCGAGAAGGGCCCAUGUGCUACGUCGGCAGGAUAUCGACAUGAGGAUCACCCAUGUUGGCGAUCCUUUUUGGCUAAC | – | – | 147 nM | 212 nM |
| UACAGACAUGAGGAUCACCCAUGUGAGGAUAUCGGUACCGAUGGCAUAAUCUGCUCGGCGAGAAGGCACAGUGU | – | – | 28 nM | 48.4 nM |
| GCAUGGAAAGUGAGGAUAUACCACUGGAUACAGUGGUAGAAGGCACAUGAGGAUCACCCAUGUUCCUACCAUGC | – | – | 16.9 nM | 71.3 nM |
| AUACUAAAUGAAGGAUAUCUAAGCAUAAACCUGAGAGAAGGUCAUUUUUACAUGAGGAUCACCCAUGUUGUGGUUAAUGGGUUA | – | – | 216 nM | 317 nM |
| UGAGUGCGUGUUAGGAUAUGGUUUGGUGUUUCGGGCUAGAAGGGACAUGAGGAUCACCCAUGUAACUGGCGGGU | – | – | 53.3 nM | 51 nM |
| CAGCGGUCAGGAUAUGCAUGGCGGGACUUGCGUCGUGGCGUGGAGAAGGGACAUGAGGAUCACCCAUGUGGGAA | – | – | 134 nM | 81.9 nM |
| UCUUUCGUUGUGAGGAUAUGCCCAAAUAAAAGCGGGCAGAAGGCACAUGAGGAUCACCCAUGUCCUGCGGUUUU | – | – | 22.8 nM | 288 nM |
| UUGGACAGCUAGAACUGUUAAGUACAUGAGGAUCACCCAUGUCAGGAUAUCCUUCCGCAAUGCGAGGAGAAGGGACAGGGUCCC | – | – | 53.7 nM | 124 nM |
| AUUAUACAUGAGGAUCACCCAUGUAAUUAAUUAAUUAAGAUCUAGGAUAUCAGCUCGAAUAGAGCUGAGAAGGAGAUCACAUGU | 31.7 nM | 18 nM | – | – |
| GUGUAGACAGGAUAUGCUUUGAGCAUAUGAGAGUAUGCUCGACAUGAGGAUCACCCAUGUAGAAGGGUCUACAC | – | – | 12.1 nM | 12.9 nM |
| CUGAUGUCAGGAUAUCGGUGGCUCACUUGUGUGUGCCAGACCGAGAAGGGACAUGAGGAUCACCCAUGUCUUUA | – | – | 20.2 nM | 46.2 nM |
| CAAGGGUUAGGAUAUGGACGCUUAUAUUUGUAGCGGCGAAGCCAGAAGGAACAUGAGGAUCACCCAUGUUGGGA | – | – | 60.4 nM | 108 nM |
| AGUGUCAUCGAGAAGGCCUCGACAUGAGGAUCACCCAUGUUGUAACAUGGGAGGAUAUCGAUGAUACAGCUACGUUUCGUAGCA | 767 nM | 394 nM | – | – |
| UCCUUAUCGGUCAGGAUAUACACCCGUUUCUCCUUGUAGAAGGGACAUGAGGAUCACCCAUGUACUGUACAUUU | – | – | 30 nM | 31 nM |
| GAAGCAUGCAUUAACAUGAGGAUCACCCAUGUGAAAACACGUGAGGAUAUCGAUCUGAAGAAGAUCGAGAAGGCACCGUGCUAA | 8.87 nM | 7.62 nM | – | – |
| UUAGCGUAAGUAAGGAUAUGCUGGUCGAAAGACCAGCAGAAGGUACAUGAGGAUCACCCAUGUGGAUUCGUUAU | – | – | 27.8 nM | 92.6 nM |
| GCAUUUCAGUAAGGAUAUAUAAACAUGACGAUACAUGAGGAUCACCCAUGUGUAGAAGGUACUAAUACAUAUAAUGCAAUGGUC | – | – | 26.6 nM | 21.1 nM |

| Sequence | apparent Kd [1] | apparent Kd [2] | apparent Kd [3] | apparent Kd [4] |
| --- | --- | --- | --- | --- |
| AGCAUGUAAGGAUAUGUAACGCGGCUUUCAUUCGCCGUCCCACAGAAGGUACAUGAGGAUCACCCAUGUGCUCC | – | – | 38.1 nM | 87.6 nM |
| GCGUGAUUGUAGAAGGUACAUGAAAAUAUUUAAUACCUCAAGUAACAUGAGGAUCACCCAUGUAGUAAGGAUAUACAUAUACGC | 95 nM | 56.8 nM | – | – |
| AAUCACAUGAGGAUCACCCAUGUGCCAGAAGGCACAAAUCUGCCUGGUGCGCCCGGGCUUCUCUGUGAGGAUAUGGAAAAGAAG | 309 nM | 76 nM | – | – |
| CUCGUGUUAGGAUAUGGAUAGCCGUUUGACGAGCGAGGGCACUAGAAGGAACAUGAGGAUCACCCAUGUAAAAA | – | – | 21.3 nM | 21.1 nM |
| CCGGAAACGGGUAGCUGACAUGAGGAUCACCCAUGUGAAACACAGGAUAUGGAUCCUAAUUGGAUCCAGAAGGGUGUCAGCUAC | 247 nM | 37.2 nM | – | – |
| UUACUCAUGUAAGGAUAUGCAGCCGUUUCGGCUGCAGAAGGUACUAUAAUACAUGAGGAUCACCCAUGUCUCUAUUAUUUAGUG | 52.8 nM | 87.5 nM | – | – |
| GUCUCCGCUCGAGGAUAUAGCUGCAUGUAGUGUCCUGAGGCACAUGAGGAUCACCCAUGUGUAGGCUAGAAGGCGACGGACACU | – | – | – | 29.2 nM |
| CCAGCGUGUGUGAGGAUAUGCUGGUCCUUGGAUCAGCAGAAGGCACAUGAGGAUCACCCAUGUGAGUACGUUGG | – | – | 16.9 nM | 59.4 nM |
| UCCUUGUCCUGAGGAUAUCCGCGGUGACCAAAAGGAGAAGGCAGGACAUGAGGAUCACCCAUGUACCCAGAAAACGUGCAGAGU | – | – | 30.1 nM | 197 nM |
| AUUAUGUUAGGAUAUGCUUAUGGUGGAUAGUCCGAUAUGAUGCAGAAGGGACAUGAGGAUCACCCAUGUACUGA | – | – | 27.3 nM | 29.5 nM |
| AUGCUUCACACAGGAUAUACAUGAGGAUCACCCAUGUGUCCAAAGUAGCUGACACGAGCUACGCGGUAGAAGGGUGUGAAGCAU | – | – | 17.3 nM | 54.3 nM |
| CAGAAGUCAGGAUAUGCUGCUCGUCACUUGCGUGAUGAGUAGCAGAAGGGACAUGAGGAUCACCCAUGUAAAGC | – | – | 53.5 nM | 87.1 nM |
| AACAUGUGAGGAUAUGAGAACAGCCGGGAGGGCUGUGUAAAUUAGAAGGCACAUGAGGAUCACCCAUGUGACCU | – | – | 18.2 nM | 27.8 nM |
| GUACUGAAGCUUUGCUUUAGUCGUACAUGAGGAUCACCCAUGUAGGAUAUGGUAGGCUAUGCUUACUAGAAGGAUAGAGUGAUC | – | – | 88.8 nM | 46.4 nM |
| GUCGGAAACGACAAAAGUAUGGAUCCAGAAGGCAUGACACAUGAGGAUCACCCAUGUCUAAGACAUGAGGAUAUGGAUCCAUAC | 5.24 nM | 3.67 nM | – | – |
| AUUUUAAUAUAGGAUAUCGAUUUUAUUAUUUAACGAGAAGGAUAAACAUGAGGAUCACCCAUGUGGUAUCAUGG | – | – | 158 nM | 140 nM |
| CUAGCUAUCGGAGGAUAUUCAUAGCCGAAAGGCACAUGAGGAUCACCCAUGUGCGGAAACGCUUGGGAGAAGGCCGAUAGCUAG | 25.7 nM | 15.2 nM | – | – |
| UUGCCUCAGAACAUGAGGAUCACCCAUGUGCUGCGGGCAACGUAGGAUAUGAUGGUAUGAUACCGUCAGAAGGAUGAUGGUACC | 5.86 nM | 5.32 nM | – | – |
| AUUUAUAAGUAAGGAUAUCGGUUAUAUUUAAUUCGAGAAGGUACAUGAGGAUCACCCAUGUAAUAAAUAAAUAAAAUUUUUUUU | – | – | 36.4 nM | 28.7 nM |

| Sequence | apparent Kd [1] | apparent Kd [2] | apparent Kd [3] | apparent Kd [4] |
| --- | --- | --- | --- | --- |
| AGUGCCAUGUAGAAGGGAGAUCUGAUUCAGAUCUCAGGAUAUACAUGAGGAUCACCCAUGUAAAUGCACUGCACGAGAGUGCAA | – | – | 12.5 nM | 30.9 nM |
| CUGGGAUAGUGGGAUAGGGUUGCCAGAAGGGUCUACAUGAGGAUCACCCAUGUGGGUCCGAGUGGACAGGAUAUGGCGUCCGUA | – | – | 12.6 nM | 45.3 nM |
| UGCGUUUGAGGAUAUACGUAGAAUUAGAUUCAUGUAAAACUACAUGAGGAUCACCCAUGUAGAAGGCAAGCGCU | – | – | 17.7 nM | 79.4 nM |
| AUCAGCUCGUCAGGAUAUACGUCACUGCGUCAGCAGUGUGGUAAGAUCACAUGAGGAUCACCCAUGUAGAAGGCACGAGCUGAU | – | – | 8.44 nM | 9.04 nM |
| GUCCGCUCGUGAGGAUAUACAACACUGCUUCGGCAGUGUAUUAAGAUCACAUGAGGAUCACCCAUGUAGAAGGCACGAGCUGAU | – | – | 13.7 nM | 289 nM |
| AAAAAGGCAGGAUAUACAUGAGGAUCACCCAUGUGAAAAAAAAAAAAAAAAAAAAAGUGUAGAAGGGUCAAAAA | – | – | 56.9 nM | 46.7 nM |
| GGAUAGGACAGAGGAUAUACGUGCUAGAGAUACUAGCAUAAUUUCCUCACAUGAGGAUCACCCAUGUAGAAGGCUGUCCUAUCG | – | – | 6.78 nM | 46.7 nM |
| UUGUUCUGAGGAUAUACAUGAGGAUCACCCAUGUGUUUCUGCUUGGUGUCUUGCGUUUGUAGAAGGCUGUUCUC | – | – | 26.5 nM | 28 nM |
| GUGGUACAUGAGGAUCACCCAUGUUAGGAUAUCGCGUGAGGUUUUACUUCCGCACGCGCGAGAAGGGACGUCUU | – | – | 36.2 nM | 29.5 nM |
| AGGCAGCUACAUGAGGAUCACCCAUGUCUGUUUGGAUCUUCCAGAAGGCACGUAAAAUCGGUGGGUGAGGAUAUGGUAGGUCCC | 30.9 nM | 9.91 nM | – | – |
| UUUACGUGAGGAUAUGCGAAUAGAACGUAAGACAUACAGACGCAGAAGGCACAUGAGGAUCACCCAUGUGAACC | – | – | 20.5 nM | 41.4 nM |
| UGAAUGUAGGAGAAGGAGGACUUCAUGAGGAUCACCCAUGUGUUAGGACUUAGGAUAUUUGACGACAUGAGGAUCACCCAUGUG | 62.5 nM | 55.7 nM | – | – |
| UUAUGUUUUGUAGGAUAUCAUAAGUUAUGUAUUAUAAUUGAAAUUUUGUUAUGAGAAGGACAUUUACAUGAGGAUCACCCAUGU | – | – | 13.6 nM | 9.96 nM |
| AAAAAGCGAGGAUAUACAUGAGGAUCACCCAUGUCAAACGGUAAGACCGCAGGAAACAGUAGAAGGCGCAAAAA | – | – | 64.3 nM | 89.6 nM |
| UCAUUAUAAAUCCAUCAUAACUACAUGAGGAUCACCCAUGUGCAGGAUAUCGAUAAUUUAACUAACGAGAAGGGCAUUUACAGA | – | – | 37.6 nM | 139 nM |
| AGUUACAUGUAAGGAUAUACUAGCGAUAAGCUAGUAGAAGGUACUGUCUAUUGUAUCACUAUUAUACAUGAGGAUCACCCAUGU | 7.56 nM | 6.36 nM | – | – |
| AAUAACAGAGGAUAUACUGUUUUAUGUGUUUGUUGUUUUAAACAUGAGGAUCACCCAUGUAGAAGGCUGAGUAA | – | – | 23.2 nM | 23.7 nM |
| UCAGUUCUGCAAGGAUAUCGUCCUAGUUUGGUACGAGAAGGUGCUUUUGUUUUUUCCUUGUGUUGACAUGAGGAUCACCCAUGU | – | – | 35.8 nM | 46.5 nM |
